Measurements reported in ChEMBL document CHEMBL1126571, “Isocyanines and pseudoisocyanines as a novel class of potent noradrenaline transport inhibitors: synthesis, detection, and biological activity” (J Med Chem, 1993).

Key:
CAKI-1 = test: Tested for the inhibition of extraneuronal [3H]norepinephrine uptake in Caki-1 cells; type: functional, cell-based; conditions: Homo sapiens, CAKI-1, 15 min
In short: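 Human renal carcinoma Caki-1 monolayers expressing extraneuronal noradrenaline transport. Preincubated 20 min at 37 °C in HEPES buffer pH 7.4 with U-0521 and pargyline (10 μmol/L each) and ascorbate 1 mmol/L, then incubated 15 min at 37 °C with 100 nmol/L [3H]noradrenaline. Inhibitor present throughout. Cells rinsed ice-cold, read by scintillation. Specific uptake is the fraction sensitive to 100 μmol/L O-methylisoprenaline. IC50 from Hill fit, geometric mean with 95% confidence limits.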

[1] = Partition coefficient (logP); type: physicochemical; conditions: octanol/water
In short: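 Shake-flask octanol/water partition: compound diluted from ethanolic stock to 20 μmol/L in octanol-saturated sodium phosphate buffer (10 mmol/L, pH 7.4). Absorbance read before and after shaking 2 h at 21 °C with buffer-saturated 1-octanol (buffer:octanol volume ratio f), phases split by centrifugation. P = (Ao − Ax)/Ax × f. Read at 520 nm (pseudoisocyanines) or 565 nm (isocyanines); SEM, n = 4.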

PC-12 = test: Tested for the inhibition of neuronal type of noradrenaline uptake in clonal PC12 cells; type: functional, cell-based; conditions: Rattus norvegicus

IC50 (CAKI-1) [nM]	logP [1]	IC50 (PC-12) [nM]	Compound
29	0.86	–	CCN1/C(=C\c2cc[n+](CC)c3ccccc23)C=Cc2ccccc21
51	0.92	–	CC(C)[n+]1ccc(/C=C2/C=Cc3ccccc3N2C)c2ccccc21
12	0.65	3000	CC[n+]1c(Cc2ccc3ccccc3[n+]2CC)ccc2ccccc21
100	0.81	–	CN1C=C/C(=C/c2ccc3ccccc3[n+]2C)c2ccccc21
94	0.34	–	C[n+]1c(Cc2ccc3ccccc3[n+]2C)ccc2ccccc21
13	0.84	–	CC[n+]1c(Cc2ccc3ccccc3[n+]2C(C)C)ccc2ccccc21
14	1.16	–	CC(C)N1/C(=C\c2cc[n+](C(C)C)c3ccccc23)C=Cc2ccccc21 [DISPROCYNIUM24]
